Test results reported in ChEMBL document CHEMBL3102698, “New highly toxic bile acids derived from deoxycholic acid, chenodeoxycholic acid and lithocholic acid” (Bioorg Med Chem, 2014).
Active and inactive are the calls of the source. No cut-off for these calls is given here.

Tests used:
Caco-2 [1] = test: Cytotoxicity against human Caco2 cells assessed as cell viability at 10 uM after 24 hrs by MTT assay in presence of antioxidant N-acetyl cysteine; type: functional, cell-based
Outline: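 MTT viability run on Caco-2 with and without 1 mM N-acetyl cysteine co-incubation. Compounds at 10 µM, natural bile acids at 100 µM, 24 h serum-free after 1 h serum starvation. MTT 0.5 mg/mL for 3 h at 37 °C, then DMSO solubilisation and OD at 540 nm, expressed as % of untreated; n = 3.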

Caco-2 [2] = test: Induction of ROS production in human Caco2 cells at 10 uM after 0.5 to 24 hrs by 2',7'-dichlorfluorescein-diacetate staining-based fluorescence assay; type: functional, cell-based
Outline: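 Caco-2 at 70-80% confluence exposed in serum-free medium for 30 min or 24 h (compounds 10 µM, natural bile acids 100 µM). Medium then replaced with 100 µM 2',7'-dichlorofluorescein diacetate for 30 min at 37 °C, cells washed with PBS, fluorescence read at ex 490/em 530 nm. Signal expressed relative to vehicle and corrected for MTT viability; n = 3.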

[3] = Cytotoxicity against human HT1080 cells assessed as cell viability after 24 hrs by MTT assay; type: functional, cell-based; settings: HT-1080, 24 h
Outline: (§1)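 Cells grown to 70% confluence (Caco-2 seeded 8 × 10^3/well, HT1080 12 × 10^4/well), serum-starved 1 h, then exposed 24 h serum-free to 0.1-1000 µM (DMSO ≤0.5%). MTT 0.5 mg/mL added for 3 h at 37 °C; formazan dissolved in DMSO, OD read at 540 nm. Viability taken as % of untreated OD. IC50 fitted from eight concentration levels, at least three experiments in triplicate.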

Caco-2 [4] = test: Cytotoxicity against human Caco2 cells assessed as cell viability after 24 hrs by MTT assay; type: functional, cell-based; settings: Caco-2, 24 h; outline: as §1
Caco-2 [5] = test: Cytotoxicity against human Caco2 cells assessed as cell viability at 100 uM after 24 hrs by MTT assay in presence of antioxidant N-acetyl cysteine; type: functional, cell-based
Outline: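 Caco-2 grown to 70% confluence, serum-starved 1 h, then treated 24 h serum-free with compound plus 1 mM NAC; DMSO vehicle at most 0.5%. MTT 0.5 mg/mL for 3 h at 37 °C, formazan dissolved in DMSO, OD 540 nm. Viability expressed as % of untreated cells; n = 3.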

HT-1080 [6] = test: Induction of necrosis in human HT1080 cells at 3.125 to 100 uM after 24 hrs by annexin V-FITC/propidium iodide staining-based flow cytometric analysis; type: functional, cell-based
Outline: (§2)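 Caco-2 or HT1080 grown to 80% confluence, then treated 24 h in serum-free medium (vehicle controls run in parallel) at seven concentrations. Cells collected, washed and resuspended in binding buffer, stained with annexin V-FITC plus propidium iodide for 15 min at rt in the dark, and analysed within 5 min. Quadrants scored: annexin+/PI− early apoptotic, double-positive late apoptotic, PI+ only dead.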

HT-1080 [7] = test: Induction of apoptosis in human HT1080 cells at 3.125 to 100 uM after 24 hrs by annexin V-FITC/propidium iodide staining-based flow cytometric analysis; type: functional, cell-based; outline: as §2
Caco-2 [8] = test: Induction of necrosis in human Caco2 cells at 50 to 100 uM after 24 hrs by annexin V-FITC/propidium iodide staining-based flow cytometric analysis; type: functional, cell-based
Outline: (§3)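 Cells grown to 80% confluence, exposed 24 h in serum-free medium, with vehicle-only controls. Harvested cells washed and resuspended in binding buffer, then stained with annexin V-FITC and propidium iodide 15 min at rt in the dark. Read by flow cytometry within 5 min. Annexin V−/PI+ cells scored necrotic and annexin V+ cells apoptotic; quadrant percentages reported.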

HT-1080 [9] = test: Induction of necrosis in human HT1080 cells at 50 to 100 uM after 24 hrs by annexin V-FITC/propidium iodide staining-based flow cytometric analysis; type: functional, cell-based; outline: as §3
Caco-2 [10] = test: Induction of apoptosis in human Caco2 cells at 3.125 to 100 uM after 24 hrs by annexin V-FITC/propidium iodide staining-based flow cytometric analysis; type: functional, cell-based; outline: as §2
[11] = Cytotoxicity against human HET-1A cells; type: cell-based
Caco-2 [12] = test: Induction of necrosis in human Caco2 cells up to 500 uM after 24 hrs by annexin V-FITC/propidium iodide staining-based flow cytometric analysis; type: functional, cell-based; outline: as §3
HT-1080 [13] = test: Induction of necrosis in human HT1080 cells up to 500 uM after 24 hrs by annexin V-FITC/propidium iodide staining-based flow cytometric analysis; type: functional, cell-based; outline: as §3

| Structure (SMILES) | IC50 [3] [µM] | IC50 (Caco-2 [4]) [µM] | also measured |
| --- | --- | --- | --- |
| C[C@H](CCC(N)=O)[C@H]1CC[C@H]2[C@@H]3CC[C@@H]4C[C@H](N=[N+]=[N-])CC[C@]4(C)[C@H]3C[C@H](O)[C@]12C | 10 | 12.6 | Activity (Caco-2 [1]): inactive; Activity (Caco-2 [2]): Active |
| C[C@H](CCC(=O)O)[C@H]1CC[C@H]2[C@@H]3[C@@H](O)C[C@@H]4C[C@H](O)CC[C@]4(C)[C@H]3CC[C@]12C |  |  | Activity (Caco-2 [5]): inactive |
| C[C@H](CCC(=O)NC1CC1)[C@H]1CC[C@H]2[C@@H]3CC[C@@H]4C[C@H](N=[N+]=[N-])CC[C@]4(C)[C@H]3C[C@H](O)[C@]12C | 5.7 | 2.3 | Activity (Caco-2 [1]): inactive |
| C[C@H](CCC(N)=O)[C@H]1CC[C@H]2[C@@H]3CC[C@@H]4C[C@@H](N=[N+]=[N-])CC[C@]4(C)[C@H]3CC[C@]12C | 13.1 | > 500 | Activity (HT-1080 [6]): Active |
| C[C@H](CCC(=O)O)[C@H]1CC[C@H]2[C@@H]3[C@H](O)C[C@@H]4C[C@H](N=[N+]=[N-])CC[C@]4(C)[C@H]3CC[C@]12C | 26.2 | 43.7 |  |
| C[C@H](CCC(=O)NC1CCCCC1)[C@H]1CC[C@H]2[C@@H]3CC[C@@H]4C[C@@H](N=[N+]=[N-])CC[C@]4(C)[C@H]3C[C@H](O)[C@]12C | > 100 | > 1000 |  |
| C[C@H](CCC(N)=O)[C@H]1CC[C@H]2[C@@H]3[C@H](O)C[C@@H]4C[C@@H](N=[N+]=[N-])CC[C@]4(C)[C@H]3CC[C@]12C | 6.9 | 9.8 | Activity (Caco-2 [1]): inactive; Activity (Caco-2 [2]): Active |
| C[C@H](CCC(=O)NC1CC1)[C@H]1CC[C@H]2C3=CC[C@@H]4C[C@H](O)CC[C@]4(C)[C@H]3CC[C@]12C |  | 9.5 |  |
| CC(=O)O[C@@H]1C[C@@H]2C[C@@H](N=[N+]=[N-])CC[C@]2(C)[C@H]2CC[C@]3(C)[C@@H]([C@H](C)CCC(N)=O)CC[C@H]3[C@H]12 |  | 5.5 |  |
| C[C@H](CCC(=O)O)[C@H]1CC[C@H]2[C@@H]3[C@H](O)C[C@@H]4C[C@@H](N=[N+]=[N-])CC[C@]4(C)[C@H]3CC[C@]12C | 23.6 | 40.3 |  |
| C[C@H](CCC(=O)NC1CC1)[C@H]1CC[C@H]2[C@@H]3[C@H](O)C[C@@H]4C[C@@H](N=[N+]=[N-])CC[C@]4(C)[C@H]3CC[C@]12C | 3.2 | 7.6 | Activity (Caco-2 [1]): inactive; Activity (Caco-2 [2]): Active |
| CCCNC(=O)CC[C@@H](C)[C@H]1CC[C@H]2[C@@H]3CC[C@@H]4C[C@@H](N=[N+]=[N-])CC[C@]4(C)[C@H]3CC[C@]12C | > 200 | > 1000 |  |
| CC(=O)O[C@@H]1C[C@@H]2C[C@@H](N=[N+]=[N-])CC[C@]2(C)[C@H]2CC[C@]3(C)[C@@H]([C@H](C)CCC(=O)NC4CC4)CC[C@H]3[C@H]12 |  | 6.2 |  |
| C[C@H](CCC(=O)NCc1ccccc1)[C@H]1CC[C@H]2[C@@H]3CC[C@@H]4C[C@@H](N=[N+]=[N-])CC[C@]4(C)[C@H]3CC[C@]12C | > 100 | > 100 |  |
| C[C@H](CCC(=O)NC1CC1)[C@H]1CC[C@H]2[C@@H]3CC[C@@H]4C[C@@H](N=[N+]=[N-])CC[C@]4(C)[C@H]3CC[C@]12C | > 100 | > 100 |  |
| C[C@H](CCC(N)=O)[C@H]1CC[C@H]2[C@@H]3CC[C@@H]4C[C@@H](N=[N+]=[N-])CC[C@]4(C)[C@H]3C[C@H](O)[C@]12C | 3.6 | 10.7 |  |
| C[C@H](CCC(=O)NC1CCCCC1)[C@H]1CC[C@H]2[C@@H]3CC[C@@H]4C[C@@H](N=[N+]=[N-])CC[C@]4(C)[C@H]3CC[C@]12C | > 1000 | > 1000 |  |
| C[C@H](CCC(=O)NC1CC1)[C@H]1CC[C@H]2[C@@H]3CC[C@@H]4C[C@@H](N=[N+]=[N-])CC[C@]4(C)[C@H]3C[C@H](O)[C@]12C | 1.9 | 6.3 | Activity (Caco-2 [1]): inactive; Activity (HT-1080 [7]): Active |
| C[C@H](CCC(=O)O)[C@H]1CC[C@H]2C3=CC[C@@H]4C[C@H](O)CC[C@]4(C)[C@H]3CC[C@]12C |  | > 100 |  |
| C[C@H](CCC(=O)O)[C@H]1CC[C@H]2[C@@H]3CC[C@@H]4C[C@H](O)CC[C@]4(C)[C@H]3CC[C@]12C [LITHOCHOLIC ACID] | 23 | 56 | Activity (Caco-2 [8]): Active; Activity (Caco-2 [5]): inactive; Activity (HT-1080 [9]): Active |
| C[C@H](CCC(=O)O)[C@H]1CC[C@H]2[C@@H]3CC[C@@H]4C[C@@H](N=[N+]=[N-])CC[C@]4(C)[C@H]3CC[C@]12C | 21.3 | > 250 | Activity (Caco-2 [10]): Active; Activity (HT-1080 [7]): Active |
| CC(=O)O[C@@H]1C[C@@H]2C[C@@H](N=[N+]=[N-])CC[C@]2(C)[C@H]2CC[C@]3(C)[C@@H]([C@H](C)CCC(=O)O)CC[C@H]3[C@H]12 |  | 15.6 |  |
| C[C@H](CCC(N)=O)[C@H]1CC[C@H]2[C@@H]3CC[C@@H]4C[C@H](O)CC[C@]4(C)[C@H]3C[C@H](O)[C@]12C |  |  | EC50 [11]: 39 µM |
| C[C@H](CCC(N)=O)[C@H]1CC[C@H]2C3=CC[C@@H]4C[C@H](O)CC[C@]4(C)[C@H]3CC[C@]12C |  | > 100 |  |
| C[C@H](CCC(=O)NCc1ccccc1)[C@H]1CC[C@H]2[C@@H]3CC[C@@H]4C[C@@H](N=[N+]=[N-])CC[C@]4(C)[C@H]3C[C@H](O)[C@]12C | > 500 | > 1000 | Activity (Caco-2 [2]): Active |
| C[C@H](CCC(=O)O)[C@H]1CC[C@H]2[C@@H]3[C@H](O)C[C@@H]4C[C@H](O)CC[C@]4(C)[C@H]3CC[C@]12C [CHENODIOL] | 130 | 106 | Activity (Caco-2 [12]): inactive; Activity (HT-1080 [13]): inactive |
| C[C@H](CCC(=O)O)[C@H]1CC[C@H]2[C@@H]3CC[C@@H]4C[C@@H](N=[N+]=[N-])CC[C@]4(C)[C@H]3C[C@H](O)[C@]12C |  |  | EC50 [11]: 97 µM |
